≈ marks a conversion by molar mass, not a printed value.
Tests used:
[1] = target: Dual specificity tyrosine-phosphorylation-regulated kinase 1A (Homo sapiens, UniProt Q13627); test: Displacement of Kinase tracer 236 from biotinylated DYRK1A (unknown origin) expressed in Escherichia coli BL21 (DE3) incubated for 1.5 hrs by TR-FRET assay
[2] = Metabolic stability in human liver microsomes; assay type: ADME, Microsome; settings: read-out: Stabilty
[3] = Metabolic stability in rat liver microsomes; assay type: ADME, Microsome; settings: read-out: Stabilty
[4] = Thermodynamic solubility of the compound at pH 6.8; assay type: physicochemical; settings: buffer, read-out: Therm_solubility
Method in brief: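 Thermodynamic solubility measured at pH 6.8 in a single experiment, reported in […].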

[5] = target: Dual specificity tyrosine-phosphorylation-regulated kinase 1B (Homo sapiens) (UniProt Q9Y463); test: Inhibition of wild-type human full length DYRK1B (M1 to S629 residues) expressed in bacterial expression system assessed as remaining activity at 1 uM by Kinomescan method relative to control
Dual specificity tyrosine-phosphorylation-regulated kinase 1B (Homo sapiens), sequence (Q9Y463 whole entry, looked up, the tested form may be a part): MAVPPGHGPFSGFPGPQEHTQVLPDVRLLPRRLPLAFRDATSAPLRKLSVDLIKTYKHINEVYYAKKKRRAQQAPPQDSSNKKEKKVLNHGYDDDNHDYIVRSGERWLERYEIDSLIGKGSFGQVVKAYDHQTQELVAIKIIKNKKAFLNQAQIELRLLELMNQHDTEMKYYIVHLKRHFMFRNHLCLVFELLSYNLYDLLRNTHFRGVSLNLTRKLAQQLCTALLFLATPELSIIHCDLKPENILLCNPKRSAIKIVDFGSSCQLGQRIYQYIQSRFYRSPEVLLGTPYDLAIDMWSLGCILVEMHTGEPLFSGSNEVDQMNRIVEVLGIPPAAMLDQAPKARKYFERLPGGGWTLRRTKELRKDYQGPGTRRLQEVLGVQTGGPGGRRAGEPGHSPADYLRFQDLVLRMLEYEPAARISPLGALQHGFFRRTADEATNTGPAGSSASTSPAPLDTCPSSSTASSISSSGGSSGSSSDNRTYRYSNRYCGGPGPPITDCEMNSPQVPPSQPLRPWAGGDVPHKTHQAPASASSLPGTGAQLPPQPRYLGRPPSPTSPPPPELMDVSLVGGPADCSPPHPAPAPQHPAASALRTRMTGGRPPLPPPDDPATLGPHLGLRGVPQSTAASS
Method in brief: (§1)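 KINOMEscan competition binding panel run with inhibitor at 1 μM; read-out is remaining kinase activity (percent of control).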

[6] = target: T1, Dual specificity tyrosine-phosphorylation-regulated kinase 2 (Homo sapiens) (UniProt Q92630); test: Inhibition of wild-type human full length DYRK2 (M1 to S528 residues) expressed in mammalian expression system assessed as remaining activity at 1 uM by Kinomescan method relative to control; method in brief: as §1
T1 sequence (whole entry): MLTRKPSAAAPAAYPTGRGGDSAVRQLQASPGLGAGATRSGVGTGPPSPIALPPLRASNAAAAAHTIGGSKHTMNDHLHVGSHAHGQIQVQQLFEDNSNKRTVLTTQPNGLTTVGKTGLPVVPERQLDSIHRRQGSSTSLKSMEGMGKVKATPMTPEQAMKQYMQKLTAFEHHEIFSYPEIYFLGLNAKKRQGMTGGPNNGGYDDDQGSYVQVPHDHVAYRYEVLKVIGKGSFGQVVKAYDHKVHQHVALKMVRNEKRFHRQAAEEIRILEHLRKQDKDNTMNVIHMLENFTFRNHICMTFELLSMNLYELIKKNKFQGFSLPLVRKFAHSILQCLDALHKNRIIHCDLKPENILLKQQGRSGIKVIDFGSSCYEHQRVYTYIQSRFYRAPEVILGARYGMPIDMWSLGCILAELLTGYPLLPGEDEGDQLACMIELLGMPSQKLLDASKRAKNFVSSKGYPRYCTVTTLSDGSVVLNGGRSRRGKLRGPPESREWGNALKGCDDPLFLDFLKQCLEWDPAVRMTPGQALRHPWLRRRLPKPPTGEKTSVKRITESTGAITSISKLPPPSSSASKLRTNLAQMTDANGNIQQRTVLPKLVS

[7] = target: Dual specificity protein kinase CLK1 (Homo sapiens, UniProt P49759); test: Inhibition of wild-type human full length CLK1 (M1 to I484 residues) expressed in bacterial expression system assessed as remaining activity at 1 uM by Kinomescan method relative to control; method in brief: as §1
Dual specificity protein kinase CLK1, sequence (P49759 whole entry, looked up, the tested form may be a part): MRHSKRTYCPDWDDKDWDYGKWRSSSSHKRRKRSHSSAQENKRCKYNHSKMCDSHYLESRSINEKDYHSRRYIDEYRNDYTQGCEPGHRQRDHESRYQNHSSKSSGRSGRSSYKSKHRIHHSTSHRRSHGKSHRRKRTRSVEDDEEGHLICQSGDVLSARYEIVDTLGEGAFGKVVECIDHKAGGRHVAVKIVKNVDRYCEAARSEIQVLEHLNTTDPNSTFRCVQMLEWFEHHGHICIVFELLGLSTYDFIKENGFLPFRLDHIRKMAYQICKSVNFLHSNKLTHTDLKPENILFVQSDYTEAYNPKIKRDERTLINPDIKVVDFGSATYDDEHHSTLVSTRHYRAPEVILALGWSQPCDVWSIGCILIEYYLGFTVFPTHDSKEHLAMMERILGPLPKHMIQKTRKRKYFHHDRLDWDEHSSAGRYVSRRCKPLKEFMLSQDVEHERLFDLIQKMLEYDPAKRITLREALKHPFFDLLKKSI

[8] = target: Dual specificity protein kinase CLK2 (Homo sapiens) (UniProt P49760); test: Inhibition of wild-type human partial length CLK2 (D144 to R498 residues) expressed in bacterial expression system assessed as remaining activity at 1 uM by Kinomescan method relative to control; method in brief: as §1
Dual specificity protein kinase CLK2 (Homo sapiens), sequence (P49760 whole entry, looked up, the tested form may be a part): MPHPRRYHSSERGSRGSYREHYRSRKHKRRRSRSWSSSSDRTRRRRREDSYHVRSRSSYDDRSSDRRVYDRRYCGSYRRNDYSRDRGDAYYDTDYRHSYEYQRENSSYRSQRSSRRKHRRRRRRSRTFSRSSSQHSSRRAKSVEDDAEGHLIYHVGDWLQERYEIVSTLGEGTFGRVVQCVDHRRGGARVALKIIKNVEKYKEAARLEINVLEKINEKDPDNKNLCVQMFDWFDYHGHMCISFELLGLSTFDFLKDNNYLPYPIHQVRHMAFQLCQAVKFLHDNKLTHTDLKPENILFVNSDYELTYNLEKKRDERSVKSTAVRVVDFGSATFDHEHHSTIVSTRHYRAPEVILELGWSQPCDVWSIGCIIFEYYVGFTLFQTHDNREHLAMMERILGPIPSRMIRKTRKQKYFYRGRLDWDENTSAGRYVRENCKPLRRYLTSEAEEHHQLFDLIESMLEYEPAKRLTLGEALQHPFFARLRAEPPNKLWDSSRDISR

[9] = target: Dual specificity protein kinase CLK3 (Homo sapiens) (UniProt P49761); test: Inhibition of wild-type human full length CLK3 (M1 to R490 residues) expressed in bacterial expression system assessed as remaining activity at 1 uM by Kinomescan method relative to control; method in brief: as §1
Dual specificity protein kinase CLK3 (Homo sapiens), sequence (P49761 whole entry, looked up, the tested form may be a part): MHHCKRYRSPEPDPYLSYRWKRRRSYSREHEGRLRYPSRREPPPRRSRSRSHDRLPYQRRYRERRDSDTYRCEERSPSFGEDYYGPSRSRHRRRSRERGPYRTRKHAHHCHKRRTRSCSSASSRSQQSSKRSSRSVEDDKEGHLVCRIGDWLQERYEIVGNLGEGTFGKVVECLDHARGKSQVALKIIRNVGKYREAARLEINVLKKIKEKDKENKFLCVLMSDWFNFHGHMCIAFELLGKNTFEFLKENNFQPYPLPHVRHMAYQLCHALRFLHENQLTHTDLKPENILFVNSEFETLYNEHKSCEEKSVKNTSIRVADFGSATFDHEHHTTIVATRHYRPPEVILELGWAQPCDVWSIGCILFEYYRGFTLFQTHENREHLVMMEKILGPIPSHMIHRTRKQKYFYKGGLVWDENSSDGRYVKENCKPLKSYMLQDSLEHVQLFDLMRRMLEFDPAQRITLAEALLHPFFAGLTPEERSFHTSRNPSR

[10] = target: Cyclin-dependent kinase 2 (Homo sapiens) (UniProt P24941); test: Inhibition of wild-type human full length CDK2 (M1 to L298 residues) expressed in bacterial expression system assessed as remaining activity at 1 uM by Kinomescan method relative to control; method in brief: as §1
[11] = target: Glycogen synthase kinase-3 beta (Homo sapiens) (UniProt P49841); test: Inhibition of wild-type human full length GSK3B (M1 to T433 residues) expressed in mammalian expression system assessed as remaining activity at 1 uM by Kinomescan method relative to control; method in brief: as §1
Glycogen synthase kinase-3 beta (Homo sapiens), sequence (P49841 whole entry, looked up, the tested form may be a part): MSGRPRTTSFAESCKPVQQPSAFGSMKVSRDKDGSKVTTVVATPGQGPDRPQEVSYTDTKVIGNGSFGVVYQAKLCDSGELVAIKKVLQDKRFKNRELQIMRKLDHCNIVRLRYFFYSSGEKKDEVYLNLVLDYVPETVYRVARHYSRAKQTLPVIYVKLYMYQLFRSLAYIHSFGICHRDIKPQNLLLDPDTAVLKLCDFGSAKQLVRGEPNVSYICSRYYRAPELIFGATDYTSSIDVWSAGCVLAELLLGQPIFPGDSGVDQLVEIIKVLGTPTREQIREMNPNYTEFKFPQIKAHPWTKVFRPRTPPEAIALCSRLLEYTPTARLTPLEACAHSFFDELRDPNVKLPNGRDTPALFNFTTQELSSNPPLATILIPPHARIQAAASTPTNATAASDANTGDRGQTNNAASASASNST

CC1(C)CCN(c2nccc(-c3cnn4ncccc34)n2)C1
IC50 [1]: 427 nM

CN(C)c1cc(-c2cnn3ncccc23)ccn1
IC50 [1]: 676 nM

c1cnn2ncc(-c3ccnc(N4CC5(COC5)C4)n3)c2c1
IC50 [1]: 513 nM

COCCCN(C)c1nccc(-c2cnn3ncccc23)n1
IC50 [1]: 219 nM

Cc1cnn2ncc(-c3ccnc(N(C)C)n3)c2c1
IC50 [1]: 115 nM | microsomal CLint [2]: 160 µL/min/mg | microsomal CLint [3]: 164 µL/min/mg | solubility thermodynamic [4]: 10 µg/mL (≈ 39.3 µM) | Activity [5]: 1.6% | Activity [6]: 25% | Activity [7]: 15% | Activity [8]: 13% | Activity [9]: 76% | Activity [10]: 89% | Activity [11]: 100%

CN(C)c1nccc(-c2ccc(=O)n(C)c2)n1
IC50 [1]: 7940 nM

N[C@H]1CCN(c2nccc(-c3cnn4ncccc34)n2)C1
microsomal CLint [2]: 199 µL/min/mg | microsomal CLint [3]: 48 µL/min/mg | solubility thermodynamic [4]: 1920 µg/mL (≈ 6820 µM) | Activity [5]: 18% | Activity [6]: 29% | Activity [7]: 36% | Activity [8]: 72% | Activity [9]: 95% | Activity [10]: 100% | Activity [11]: 100%

CN(CCC(F)(F)F)c1nccc(-c2cnn3ncccc23)n1
IC50 [1]: 229 nM

c1cnn2ncc(-c3ccnc(N4CCC5(CCOC5)C4)n3)c2c1 (centres undefined)
IC50 [1]: 269 nM

CN(C)c1nccc(-c2cn(C)c3cnccc23)n1
IC50 [1]: 977 nM

CC1(F)CN(c2nccc(-c3cnn4ncccc34)n2)C1
IC50 [1]: 372 nM

Cc1ccc2c(-c3ccnc(N(C)C)n3)cnn2n1
IC50 [1]: 871 nM

CN(CCCC(F)(F)F)c1nccc(-c2cnn3ncccc23)n1
IC50 [1]: 100 nM

C[C@H]1CCN(c2nccc(-c3cnn4ncccc34)n2)C1
IC50 [1]: 115 nM | microsomal CLint [2]: 378 µL/min/mg | microsomal CLint [3]: 448 µL/min/mg | solubility thermodynamic [4]: 20 µg/mL (≈ 71.3 µM) | Activity [5]: 7.2% | Activity [6]: 15% | Activity [7]: 17% | Activity [8]: 16% | Activity [9]: 88% | Activity [10]: 100% | Activity [11]: 77%

CN(c1ccccc1)c1nccc(-c2cnn3ncccc23)n1
microsomal CLint [2]: 450 µL/min/mg | microsomal CLint [3]: 340 µL/min/mg | solubility thermodynamic [4]: 50 µg/mL (≈ 165 µM)

CN(C)c1nccc(-c2c[nH]c3ncccc23)n1
IC50 [1]: 135 nM | microsomal CLint [2]: 154 µL/min/mg | microsomal CLint [3]: 234 µL/min/mg

CN(C)c1nccc(-c2c[nH]c3cnccc23)n1
IC50 [1]: 1020 nM

COc1ncc(-c2ccnc(N(C)C)n2)s1
IC50 [1]: 3980 nM

F[C@H]1CCN(c2nccc(-c3cnn4ncccc34)n2)C1
IC50 [1]: 186 nM

CN(C)C1CCN(c2nccc(-c3cnn4ncccc34)n2)C1 (centres undefined)
IC50 [1]: 245 nM

CC1CCN(c2nccc(-c3cnn4ncccc34)n2)C1 (single isomer, unassigned) [listing 1 of 2 here]
Activity [5]: 9.1% | Activity [6]: 25% | Activity [7]: 16% | Activity [8]: 15% | Activity [9]: 73% | Activity [10]: 95% | Activity [11]: 100%

CC1CCN(c2nccc(-c3cnn4ncccc34)n2)C1 (centres undefined)
IC50 [1]: 204 nM

CN(C)c1ncc(Br)c(-c2cnn3ncccc23)n1
IC50 [1]: 1580 nM

CN(C)c1ncc(C(F)(F)F)c(-c2cnn3ncccc23)n1
IC50 [1]: 12900 nM

c1cnn2ncc(-c3ccnc(N4CC5CC5C4)n3)c2c1 (centres undefined)
IC50 [1]: 309 nM

NC1CCN(c2nccc(-c3cnn4ncccc34)n2)C1 (single isomer, unassigned)
microsomal CLint [2]: 40 µL/min/mg | microsomal CLint [3]: 66 µL/min/mg | solubility thermodynamic [4]: 4370 µg/mL (≈ 15500 µM) | Activity [5]: 10% | Activity [6]: 28% | Activity [7]: 47% | Activity [8]: 51% | Activity [9]: 89% | Activity [10]: 86% | Activity [11]: 100%

CC(C)c1cc(-c2cnn3ncccc23)nc(N(C)C)n1
IC50 [1]: 19100 nM

CN(C)c1nccc(-c2cn(C)c3ncccc23)n1
IC50 [1]: 11700 nM

CC1CCCN1c1nccc(-c2cnn3ncccc23)n1 (centres undefined)
IC50 [1]: 110 nM | microsomal CLint [2]: 328 µL/min/mg | microsomal CLint [3]: 929 µL/min/mg | solubility thermodynamic [4]: 10 µg/mL (≈ 35.7 µM) | Activity [5]: 81% | Activity [6]: 66% | Activity [7]: 71% | Activity [8]: 61% | Activity [9]: 100% | Activity [10]: 100% | Activity [11]: 92%

CN(C)c1nccc(-c2cnn3ccccc23)n1
IC50 [1]: 891 nM

COc1cc(-c2cnn3ncccc23)nc(N(C)C)n1
IC50 [1]: > 100000 nM

Cc1ccnn2ncc(-c3ccnc(N(C)C)n3)c12
IC50 [1]: 724 nM

CN(C)c1nccc(-c2cnc3cccnn23)n1
IC50 [1]: 55000 nM

CN(C)c1nc2c(c(-c3cnn4ncccc34)n1)COC2
IC50 [1]: 7410 nM

CN(C)c1ncc(I)c(-c2cnn3ncccc23)n1
IC50 [1]: 1620 nM

Cc1nn2ncccc2c1-c1ccnc(N(C)C)n1
IC50 [1]: 30900 nM

CC1CCN(c2nccc(-c3cnn4ncccc34)n2)C1 (single isomer, unassigned) [listing 2 of 2 here]
IC50 [1]: 148 nM | microsomal CLint [2]: 389 µL/min/mg | microsomal CLint [3]: 184 µL/min/mg | solubility thermodynamic [4]: 50 µg/mL (≈ 178 µM)

c1cnn2ncc(-c3ccnc(N4CCC5CNCC54)n3)c2c1 (centres undefined)
IC50 [1]: 1660 nM

Cc1cccc(N(C)c2nccc(-c3cnn4ncccc34)n2)c1
IC50 [1]: 79.4 nM | microsomal CLint [3]: 784 µL/min/mg

FC1CCN(c2nccc(-c3cnn4ncccc34)n2)C1 (single isomer, unassigned)
IC50 [1]: 66.1 nM | microsomal CLint [2]: 296 µL/min/mg | microsomal CLint [3]: 130 µL/min/mg | solubility thermodynamic [4]: 40 µg/mL (≈ 141 µM) | Activity [5]: 34% | Activity [6]: 39% | Activity [7]: 48% | Activity [8]: 62% | Activity [9]: 96% | Activity [10]: 95% | Activity [11]: 98%

CN(C)c1cccc(-c2cnn3ncccc23)n1
IC50 [1]: 912 nM

CN(C)c1nccc(-c2cnc3ccccn23)n1
IC50 [1]: 692 nM

CCCN(c1nccc(-c2cnn3ncccc23)n1)C(C)C
IC50 [1]: 759 nM

COc1cnc(N(C)C)nc1-c1cnn2ncccc12
IC50 [1]: 1170 nM

COc1ccc2c(-c3ccnc(N(C)C)n3)cnn2n1
IC50 [1]: 2630 nM

CCCN(CCOC)c1nccc(-c2cnn3ncccc23)n1
IC50 [1]: 316 nM

Cc1cnc(N(C)C)nc1-c1cnn2ncccc12
IC50 [1]: 2820 nM

CC(C)N(c1nccc(-c2cnn3ncccc23)n1)C1CC1
IC50 [1]: 1200 nM

Cc1cc(-c2cnn3ncccc23)nc(N(C)C)n1
IC50 [1]: 11700 nM

CCn1cc(-c2ccnc(N(C)C)n2)c2cccnc21
IC50 [1]: 7760 nM

CN(C)c1nc(Cl)cc(-c2cnn3ncccc23)n1
IC50 [1]: 1350 nM

c1cnn2ncc(-c3ccnc(N4CC5CCCC5C4)n3)c2c1 (centres undefined)
IC50 [1]: 1230 nM

Reference: ChEMBL document CHEMBL4808225, “Discovery and Characterization of Selective and Ligand-Efficient DYRK Inhibitors” (J Med Chem, 2021)
